# Calls of active or inactive are those of the source. No cut-off for these calls is given here.
# Columns and labels:
# Escherichia coli [1] = assay: Antibacterial activity against Escherichia coli ATCC 25922 after 24 hrs; type: functional; conditions: ATCC 25922, 24 h
# Outline: (§1)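 Broth microdilution. Mid-log bacteria in MHB at a final (0.5−1) × 10^5 CFU/mL were mixed with equal volumes of peptide serially diluted in 0.2% BSA. Plates were incubated 24 h at 37 °C and read at A492. MIC is the lowest concentration inhibiting 95% of growth. Each test was repeated at least 3 times.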
# Escherichia coli [2] = assay: Antibacterial activity against Escherichia coli 1005 after 24 hrs; type: functional; conditions: Escherichia coli, 1005, 24 h; outline: as §1
# Salmonella typhimurium [3] = assay: Antibacterial activity against Salmonella typhimurium ATCC 14028 after 24 hrs; type: functional, Salmonella enterica subsp. enterica serovar Typhimurium; conditions: Salmonella enterica, ATCC 14028, 24 h; outline: as §1
# [4] = Antibacterial activity against Salmonella pullorum ATCC 7913 after 24 hrs; type: functional, Salmonella enterica subsp. enterica serovar Pullorum; conditions: Salmonella enterica, ATCC 7913, 24 h; outline: as §1
# Staphylococcus aureus [5] = assay: Antibacterial activity against Staphylococcus aureus ATCC 29213 after 24 hrs; type: functional; conditions: ATCC 29213, 24 h
# Outline: (§2)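 Modified NCCLS broth microdilution. Mid-log bacteria at (0.5−1) × 10^5 CFU/mL in MHB were mixed 1:1 with peptide serially diluted in 0.2% BSA and incubated 24 h at 37 °C. Absorbance was read at 492 nm; MIC is the lowest concentration inhibiting 95% of growth. At least 3 repeats.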
# Staphylococcus aureus [6] = assay: Antibacterial activity against methicillin-resistant Staphylococcus aureus ATCC 4330 after 24 hrs; type: functional; conditions: ATCC 4330, 24 h; outline: as §2
# [7] = test system: Staphylococcus epidermidis; assay: Antibacterial activity against Staphylococcus epidermidis ATCC 12228 after 24 hrs; type: functional; conditions: ATCC 12228, 24 h; outline: as §1
# Staphylococcus aureus [8] = assay: Antibacterial activity against Staphylococcus aureus ATCC 25923 after 24 hrs; type: functional; conditions: ATCC 25923, 24 h; outline: as §2
# Escherichia coli [9] = assay: Bactericidal activity against Escherichia coli ATCC 25922; type: functional; conditions: read-out: MBC99.9
# Outline: (§3)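 Wells from the 24 h, 37 °C MHB microdilution plates (bacteria at a final (0.5−1) × 10^5 CFU/mL; peptide diluted in 0.2% BSA) were plated on agar and incubated overnight. MBC is the lowest concentration killing >99.9% of cells. Each test was reproduced at least 3 times.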
# Escherichia coli [10] = assay: Bactericidal activity against Escherichia coli 1005; type: functional; conditions: read-out: MBC99.9; outline: as §3
# Salmonella typhimurium [11] = assay: Bactericidal activity against Salmonella typhimurium ATCC 14028; type: functional, Salmonella enterica subsp. enterica serovar Typhimurium; conditions: Salmonella enterica, read-out: MBC99.9; outline: as §3
# [12] = Bactericidal activity against Salmonella pullorum ATCC 7913; type: functional, Salmonella enterica subsp. enterica serovar Pullorum; conditions: Salmonella enterica, read-out: MBC99.9; outline: as §3
# Staphylococcus aureus [13] = assay: Bactericidal activity against Staphylococcus aureus ATCC 29213; type: functional; conditions: read-out: MBC99.9; outline: as §3
# Staphylococcus aureus [14] = assay: Bactericidal activity against methicillin-resistant Staphylococcus aureus ATCC 4330; type: functional; conditions: read-out: MBC99.9
# Outline: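 Bacteria at (0.5−1) × 10^5 CFU/mL in MHB were exposed to serially diluted peptide (0.2% BSA) for 24 h at 37 °C, then 50 μL aliquots were plated on agar overnight. MBC is the lowest concentration killing >99.9% of cells. At least 3 repeats.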
# [15] = test system: Staphylococcus epidermidis; assay: Bactericidal activity against Staphylococcus epidermidis ATCC 12228; type: functional; conditions: read-out: MBC99.9; outline: as §3
# Staphylococcus aureus [16] = assay: Bactericidal activity against Staphylococcus aureus ATCC 25923; type: functional; conditions: read-out: MBC99.9; outline: as §3
# Escherichia coli [17] = assay: Antibacterial activity against Escherichia coli ATCC 25922 after 18 hrs in presence of NaCl by broth dilution method; type: functional; conditions: ATCC 25922, 18 h
# Escherichia coli [18] = assay: Antibacterial activity against Escherichia coli ATCC 25922 after 18 hrs in presence of KCl by broth dilution method; type: functional; conditions: ATCC 25922, 18 h
# Escherichia coli [19] = assay: Antibacterial activity against Escherichia coli ATCC 25922 after 18 hrs in presence of NH4Cl by broth dilution method; type: functional; conditions: ATCC 25922, 18 h
# Escherichia coli [20] = assay: Antibacterial activity against Escherichia coli ATCC 25922 after 18 hrs in presence of MgCl2 by broth dilution method; type: functional; conditions: ATCC 25922, 18 h
# Escherichia coli [21] = assay: Antibacterial activity against Escherichia coli ATCC 25922 after 18 hrs in presence of CaCl2 by broth dilution method; type: functional; conditions: ATCC 25922, 18 h
# Escherichia coli [22] = assay: Antibacterial activity against Escherichia coli ATCC 25922 after 18 hrs in presence of ZnCl2 by broth dilution method; type: functional; conditions: ATCC 25922, 18 h
# Escherichia coli [23] = assay: Antibacterial activity against Escherichia coli ATCC 25922 after 18 hrs in presence of FeCl3 by broth dilution method; type: functional; conditions: ATCC 25922, 18 h
# Escherichia coli [24] = assay: Antibacterial activity against Escherichia coli ATCC 25922 after 18 hrs in presence of 12.5% human heat-inactivated serum by broth dilution method; type: functional; conditions: ATCC 25922, 18 h
# Escherichia coli [25] = assay: Antibacterial activity against Escherichia coli ATCC 25922 after 18 hrs in presence of 25% human heat-inactivated serum by broth dilution method; type: functional; conditions: ATCC 25922, 18 h
# Escherichia coli [26] = assay: Antibacterial activity against Escherichia coli ATCC 25922 after 18 hrs in presence of 50% human heat-inactivated serum by broth dilution method; type: functional; conditions: ATCC 25922, 18 h
# Lipid bilayer [27] = assay: Binding affinity to phosphatidylcholine/cholesterol large unilamellar vesicle assessed as induction of calcein leakage at 2 to 32 uM after 15 mins by spectrofluorophotometric method; conditions: 0.25 h
# Outline: (§4)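 Large unilamellar vesicles were made from PG/CL/PE (2:1:7), PC/PE/PI/ergosterol (5:4:1:2) or PC/cholesterol (10:1), loaded with 70 mM calcein in Tris/NaCl/EDTA buffer at pH 7.4, frozen and thawed 20 times, and extruded through 100 nm filters. Free dye was removed by gel filtration, and peptide-induced calcein release was measured.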
# Lipid bilayer [28] = assay: Binding affinity to phosphatidylglycerol/cardiolipin/phosphatidylethanolamine large unilamellar vesicle assessed as induction of calcein leakage at 2 to 32 uM after 15 mins by spectrofluorophotometric method; outline: as §4
smiles,measurement,setting,value
O=C(O)c1cn(C2CC2)c2cc(N3CCNCC3)c(F)cc2c1=O [CIPROFLOXACIN],MIC95,Escherichia coli [1],2 µM
same,MIC95,Escherichia coli [2],2 µM
same,MIC95,Salmonella typhimurium [3],8 µM
same,MIC95,[4],2 µM
same,MIC95,Staphylococcus aureus [5],4 µM
same,MIC95,Staphylococcus aureus [6],1 µM
same,MIC95,[7],2 µM
same,MIC95,Staphylococcus aureus [8],8 µM
same,MBC,Escherichia coli [9],4 µM
same,MBC,Escherichia coli [10],4 µM
same,MBC,Salmonella typhimurium [11],16 µM
same,MBC,[12],4 µM
same,MBC,Staphylococcus aureus [13],4 µM
same,MBC,Staphylococcus aureus [14],1 µM
same,MBC,[15],4 µM
same,MBC,Staphylococcus aureus [16],8 µM
same,MIC,Escherichia coli [17],2 µM
same,MIC,Escherichia coli [18],2 µM
same,MIC,Escherichia coli [19],2 µM
same,MIC,Escherichia coli [20],8 µM
same,MIC,Escherichia coli [21],8 µM
same,MIC,Escherichia coli [22],2 µM
same,MIC,Escherichia coli [23],4 µM
same,MIC,Escherichia coli [24],2 µM
same,MIC,Escherichia coli [25],2 µM
same,MIC,Escherichia coli [26],4 µM
same,Activity,Lipid bilayer [27],Not Active
same,Activity,Lipid bilayer [28],inactive

# Reference: ChEMBL document CHEMBL4177755, “Combating Drug-Resistant Fungi with Novel Imperfectly Amphipathic Palindromic Peptides” (J Med Chem, 2018)
